ChEMBL document CHEMBL4811254, “Beyond Basicity: Discovery of Nonbasic DENV-2 Protease Inhibitors with Potent Activity in Cell Culture” (J Med Chem, 2021)
pEC50, pKi: −log10 of the molar value. Activity calls are given as the source filed them.

Tests used:
[1] = Passive membrane permeability of the compound in phosphate buffered saline assessed as concentration of the compound in acceptor plate at 200 uM incubated for 5 hrs by PAMPA assay based HPLC analysis; type: ADME
Outline: (§1)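 Precoated trilayer PAMPA, 5 h incubation. Acceptor and donor concentrations measured after 5 h. Permeability and mass retention calculated by a literature method.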

[2] = Passive membrane permeability of the compound in phosphate buffered saline at 200 uM incubated for 5 hrs by PAMPA assay based HPLC analysis; type: ADME; conditions: PAMPA, read-out: permeability; outline: as §1
Huh-7 = test: Cytotoxicity against human Huh-7 cells assessed as reduction in cell viability at 12.5 uM incubated for 48 hrs by CellTiter-Blue assay; type: cell-based; conditions: huh-7, 48 h
Outline: (§2)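 Viability by CellTiter-Blue in HeLa or Huh-7 cells exposed to compound dilutions. Plates run in parallel with the reporter assay (HeLa) or the virus titer assay (Huh-7).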

[3] = target: Genome polyprotein (dengue virus type 2) (UniProt P29990); test: Binding affinity to DENV2 NS2B-NS3 protease expressed in Escherichia coli BL21 lambda(DE3) assessed as quenching of fluorescence of tryptophan residue of the enzyme incubated for 1 hr by tryptophan fluorescence quenching assay; conditions: dose 10-50 µM
Outline: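 Compound added to isolated DENV-2 protease; tryptophan fluorescence quenching monitored across concentrations. Aprotinin added as active-site competitor to test displacement.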

[4] = target: Prothrombin (Homo sapiens) (UniProt P00734); test: Inhibition of thrombin in human plasma using Boc-Val-Pro-Arg-AMC as substrate at 25 uM preincubated with enzyme for 15 mins followed by substrate addition and measured for 15 mins by fluorimetric assay; type: cell-free; conditions: time 30.0 min
[5] = Passive membrane permeability of the compound in phosphate buffered saline assessed as mass retention of the compound at 200 uM incubated for 5 hrs by PAMPA assay based HPLC analysis; type: ADME; outline: as §1
dengue virus type 2 [6] = test: Antiviral activity against DENV2 infected in human Huh7 cells assessed as reduction in virus titer in cell supernatant by measuring inhibition of plaque formation using VeroE6 cells at 12.5 uM preincubated with viral infected Huh7 cells for 48 hrs and measured following infection of VeroE6 cells with supernatants for 7 days by plaque assay based crystal violet staining analysis; type: functional; conditions: Huh-7, 216 h, time 9 day
Outline: (§3)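 Huh-7 cells seeded at 1 × 10⁴/well and incubated overnight. Infected with DENV-2 at MOI 1 for 2 h, then medium changed and compound added. […] Pooled supernatants titred by plaque assay on VeroE6 cells: 10⁻¹ to 10⁻⁶ dilutions, 1 h infection, 7 days, formaldehyde fix, crystal violet.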

Trypsin (Homo sapiens) = Trypsin (Homo sapiens) (UniProt P07477+P07478+P35030); test: Inhibition of trypsin (unknown origin) using Boc-Val-Pro-Arg-AMC as substrate at 50 uM preincubated with enzyme for 15 mins followed by substrate addition and measured for 15 mins by fluorimetric assay; type: protein assay; conditions: time 30.0 min
[7] = Passive membrane permeability of the compound in phosphate buffered saline assessed as concentration of the compound in donor plate at 200 uM incubated for 5 hrs by PAMPA assay based HPLC analysis; type: ADME; outline: as §1
[8] = target: Genome polyprotein (dengue virus type 2) (UniProt P29990); test: Inhibition of NS2B-NS3 protease in DENV2proHeLa system assessed as inhibition of luciferase signal at 12.5 uM incubated for 24 hrs by luciferase reporter gene assay; type: cell-based; conditions: HeLa
Outline: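 Stable DENV2proHeLa cells seeded at 2 × 10⁴/well and dosed immediately, then incubated 24 h at 37 °C. Cells lysed 15 min at room temperature. Luciferase read with coelenterazine (2.75 μM in PBS) injection, luminescence 5 s. Triplicates; percent inhibition calculated relative to untreated control; background from cell-free wells.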

[9] = target: Genome polyprotein (dengue virus type 2) (UniProt P29990); test: Binding affinity to DENV2 NS2B-NS3 protease expressed in Escherichia coli BL21 lambda(DE3) assessed as quenching of fluorescence of tryptophan residue of the enzyme at 50 uM incubated for 1 hr in presence of aprotinin by tryptophan fluorescence quenching assay
Genome polyprotein [10] = target: T1, Genome polyprotein (dengue virus type 2, UniProt P29990); test: Inhibition of NS2B-NS3 protease in DENV2proHeLa system assessed as inhibition of luciferase signal incubated for 24 hrs by luciferase reporter gene assay; type: cell-based, HeLa
Outline: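 HeLa cells stably carrying the reporter system, 2 × 10⁴ per well, given inhibitor at seeding and held 24 h at 37 °C. Cells lysed 15 min at room temperature. Luciferase read for 5 s after injecting coelenterazine (2.75 μM in PBS). Triplicate wells per concentration; percent inhibition taken against untreated cells. EC50/EC90 from 4-parameter dose-response fit, background from cell-free wells subtracted.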

[11] = Cytotoxicity against human HeLa cells assessed as reduction in cell viability incubated for 24 hrs by CellTiter-Blue assay; type: cell-based; outline: as §2
[12] = target: Genome polyprotein (West Nile virus) (UniProt P06935); test: Inhibition of WNV NS2B-NS3 protease expressed in Escherichia coli BL21 lambda(DE3) using FRET substrate preincubated with enzyme for 15 mins in presence of detergent CHAPS followed by substrate addition for 15 mins by fluorescence based analysis; conditions: time 30.0 min
[13] = target: Genome polyprotein (dengue virus type 2) (UniProt P29990); test: Inhibition of DENV2 NS2B-NS3 protease expressed in Escherichia coli BL21 lambda(DE3) using FRET substrate preincubated with enzyme for 15 mins in presence of detergent CHAPS followed by substrate addition for 15 mins by fluorescence based analysis; conditions: time 30.0 min
dengue virus type 2 [14] = test: Antiviral activity against DENV2 infected in human Huh7 cells assessed as reduction in virus titer in cell supernatant by measuring inhibition of plaque formation using VeroE6 cells preincubated with viral infected Huh7 cells for 48 hrs and measured following infection of VeroE6 cells with supernatants for 7 days by plaque assay based crystal violet staining analysis; type: functional, organism-based, Huh-7; conditions: for pEC50: Huh-7; for EC90: Huh-7, 216 h, time 9 day; outline: as §3
[15] = target: Genome polyprotein (dengue virus type 2) (UniProt P29990); test: Competitive inhibition of DENV2 NS2B-NS3 protease expressed in Escherichia coli BL21 lambda(DE3) assessed as increase in Km without change in Vmax using FRET substrate preincubated with enzyme for 15 mins followed by substrate addition for 15 mins by Michaelis-Menten based analysis; conditions: time 30.0 min
Genome polyprotein [16] = target: T1, Genome polyprotein; test: Competitive inhibition of DENV2 NS2B-NS3 protease expressed in Escherichia coli BL21 lambda(DE3) using FRET substrate preincubated with enzyme for 15 mins followed by substrate addition for 15 mins by Michaelis-Menten based analysis
[17] = Stability of the compound assessed as bovine pancreas alphachymotrypsin-mediated parent compound depletion by measuring parent compound remaining at 0.1 mg/ml incubated for 120 mins by HPLC analysis; type: ADME, Bos taurus; conditions: cattle, bovine pancreas alpha-chymotrypsin, read-out: Stabilty
Outline: (§4)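 Compound incubated with α-chymotrypsin or bovine trypsin in buffer for 120 min at 37 °C; parent compound depletion monitored.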

[18] = Selectivity index, ratio of CC50 for human HeLa cells to EC50 for inhibition of NS2B-NS3 protease in DENV2proHeLa system; type: toxicity; conditions: read-out: Ratio CC50/EC50
[19] = Stability of the compound assessed as bovine pancreas trypsin-mediated parent compound depletion at 0.1 mg/ml incubated for 120 mins by HPLC analysis; type: ADME, Bos taurus; conditions: cattle; for metabolised at 2 h, 0.1 mg/ml: bovine pancreas trypsin, read-out: Drug degradation; outline: as §4
Genome polyprotein [20] = target: T1, Genome polyprotein; test: Competitive inhibition of DENV2 NS2B-NS3 protease expressed in Escherichia coli BL21 lambda(DE3) using FRET substrate preincubated with enzyme for 15 mins followed by varying concentrations of substrate addition for 15 mins by Cheng-Prusoff plot analysis

Sequence of Genome polyprotein (West Nile virus) (P06935 whole entry): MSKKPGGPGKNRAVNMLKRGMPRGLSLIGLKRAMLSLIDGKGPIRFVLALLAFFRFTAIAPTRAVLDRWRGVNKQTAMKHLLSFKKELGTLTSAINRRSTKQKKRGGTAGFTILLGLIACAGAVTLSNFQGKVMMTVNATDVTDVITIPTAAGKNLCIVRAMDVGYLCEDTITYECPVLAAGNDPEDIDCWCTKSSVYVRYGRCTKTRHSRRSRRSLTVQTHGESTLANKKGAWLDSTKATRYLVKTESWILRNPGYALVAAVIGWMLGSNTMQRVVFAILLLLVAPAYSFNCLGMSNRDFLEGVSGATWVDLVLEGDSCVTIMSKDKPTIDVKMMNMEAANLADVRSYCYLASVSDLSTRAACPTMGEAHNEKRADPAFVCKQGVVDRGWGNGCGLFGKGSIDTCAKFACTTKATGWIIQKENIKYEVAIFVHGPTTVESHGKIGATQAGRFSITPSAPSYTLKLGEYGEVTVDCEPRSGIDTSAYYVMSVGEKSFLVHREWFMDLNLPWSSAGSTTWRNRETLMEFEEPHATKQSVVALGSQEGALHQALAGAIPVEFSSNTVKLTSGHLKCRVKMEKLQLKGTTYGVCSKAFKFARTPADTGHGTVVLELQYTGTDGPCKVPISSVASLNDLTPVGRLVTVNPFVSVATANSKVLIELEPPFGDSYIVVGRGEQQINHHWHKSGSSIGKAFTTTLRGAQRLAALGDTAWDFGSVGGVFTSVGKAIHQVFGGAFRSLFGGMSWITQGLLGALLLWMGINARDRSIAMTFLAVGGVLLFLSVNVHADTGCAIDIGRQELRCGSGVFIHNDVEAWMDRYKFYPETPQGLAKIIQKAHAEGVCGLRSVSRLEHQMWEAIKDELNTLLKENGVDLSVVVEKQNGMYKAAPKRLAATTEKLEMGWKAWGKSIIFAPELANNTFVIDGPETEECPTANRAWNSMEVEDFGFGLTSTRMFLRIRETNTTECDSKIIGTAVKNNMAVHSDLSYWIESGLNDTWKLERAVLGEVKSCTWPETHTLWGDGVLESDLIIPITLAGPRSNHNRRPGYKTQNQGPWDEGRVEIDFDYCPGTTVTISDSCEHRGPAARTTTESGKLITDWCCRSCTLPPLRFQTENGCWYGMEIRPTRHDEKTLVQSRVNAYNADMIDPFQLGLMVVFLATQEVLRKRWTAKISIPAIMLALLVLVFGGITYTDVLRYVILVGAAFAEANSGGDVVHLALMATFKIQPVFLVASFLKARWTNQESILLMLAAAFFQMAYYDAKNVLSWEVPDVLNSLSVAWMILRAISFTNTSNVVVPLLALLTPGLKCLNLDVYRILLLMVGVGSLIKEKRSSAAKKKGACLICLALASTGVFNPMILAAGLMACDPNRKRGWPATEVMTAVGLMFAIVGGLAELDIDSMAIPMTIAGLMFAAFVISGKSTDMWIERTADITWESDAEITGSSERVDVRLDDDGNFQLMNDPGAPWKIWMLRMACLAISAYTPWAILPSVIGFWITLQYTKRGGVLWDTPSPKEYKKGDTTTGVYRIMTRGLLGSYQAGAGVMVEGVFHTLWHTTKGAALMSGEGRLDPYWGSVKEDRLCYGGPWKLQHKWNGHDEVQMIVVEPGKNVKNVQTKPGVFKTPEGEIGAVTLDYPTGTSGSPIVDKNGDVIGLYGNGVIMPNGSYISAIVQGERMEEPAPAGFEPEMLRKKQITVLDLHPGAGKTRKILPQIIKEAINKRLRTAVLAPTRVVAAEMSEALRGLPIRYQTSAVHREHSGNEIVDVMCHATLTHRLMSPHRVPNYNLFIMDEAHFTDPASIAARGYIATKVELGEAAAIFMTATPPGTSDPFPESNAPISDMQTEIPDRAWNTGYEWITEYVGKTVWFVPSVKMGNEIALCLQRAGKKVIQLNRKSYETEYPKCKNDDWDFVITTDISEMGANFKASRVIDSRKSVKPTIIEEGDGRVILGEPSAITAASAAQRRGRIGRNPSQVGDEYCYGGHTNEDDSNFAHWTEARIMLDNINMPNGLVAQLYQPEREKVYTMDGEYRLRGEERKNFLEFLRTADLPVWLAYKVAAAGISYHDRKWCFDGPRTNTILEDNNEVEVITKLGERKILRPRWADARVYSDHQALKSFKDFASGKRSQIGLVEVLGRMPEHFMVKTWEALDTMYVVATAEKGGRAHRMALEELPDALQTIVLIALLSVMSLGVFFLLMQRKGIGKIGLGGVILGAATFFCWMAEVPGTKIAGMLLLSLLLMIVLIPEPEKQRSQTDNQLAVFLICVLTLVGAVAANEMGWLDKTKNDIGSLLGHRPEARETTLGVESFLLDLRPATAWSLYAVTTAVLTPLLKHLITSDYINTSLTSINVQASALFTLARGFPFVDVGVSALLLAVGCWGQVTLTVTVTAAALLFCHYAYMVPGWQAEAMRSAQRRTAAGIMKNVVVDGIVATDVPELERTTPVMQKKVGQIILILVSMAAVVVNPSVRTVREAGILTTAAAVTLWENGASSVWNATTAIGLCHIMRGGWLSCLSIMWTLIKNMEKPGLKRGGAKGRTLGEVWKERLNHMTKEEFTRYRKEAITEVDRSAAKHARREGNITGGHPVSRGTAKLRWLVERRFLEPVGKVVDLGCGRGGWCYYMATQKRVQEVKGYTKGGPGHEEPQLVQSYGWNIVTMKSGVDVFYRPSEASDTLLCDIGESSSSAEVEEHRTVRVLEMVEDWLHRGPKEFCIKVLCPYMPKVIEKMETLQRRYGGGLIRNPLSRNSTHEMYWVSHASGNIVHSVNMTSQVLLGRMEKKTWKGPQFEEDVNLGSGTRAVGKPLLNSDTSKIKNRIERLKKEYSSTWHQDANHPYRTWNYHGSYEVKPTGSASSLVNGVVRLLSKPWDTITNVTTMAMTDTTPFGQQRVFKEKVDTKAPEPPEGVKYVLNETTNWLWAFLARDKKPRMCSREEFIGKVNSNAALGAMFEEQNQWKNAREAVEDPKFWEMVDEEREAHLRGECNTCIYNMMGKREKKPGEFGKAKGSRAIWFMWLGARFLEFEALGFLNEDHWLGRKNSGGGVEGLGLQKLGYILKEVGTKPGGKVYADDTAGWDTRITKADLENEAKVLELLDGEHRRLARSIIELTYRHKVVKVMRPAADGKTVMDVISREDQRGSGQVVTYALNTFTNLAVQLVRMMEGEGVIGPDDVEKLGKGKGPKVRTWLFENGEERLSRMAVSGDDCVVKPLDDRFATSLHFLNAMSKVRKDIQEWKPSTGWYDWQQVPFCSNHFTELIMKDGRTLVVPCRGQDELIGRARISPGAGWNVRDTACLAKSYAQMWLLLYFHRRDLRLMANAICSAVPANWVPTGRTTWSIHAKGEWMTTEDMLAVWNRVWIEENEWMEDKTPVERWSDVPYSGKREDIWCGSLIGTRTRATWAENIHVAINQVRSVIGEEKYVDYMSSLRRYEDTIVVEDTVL

Row | SMILES | Activity [1] | Papp at 5 h, 200 µM [2] | Activity (Huh-7) | inhibition [4] | Activity [5] | inhibition at 12.5 µM (dengue virus type 2 [6]) | inhibition (Trypsin (Homo sapiens)) | Activity [7] | inhibition [8] | pEC50 (Genome polyprotein [10]) | CC50 at 24 h [11] | inhibition [13] | pEC50 (dengue virus type 2 [14]) | EC90 (dengue virus type 2 [14]) | other results
1 | NC(=O)c1cccc(NC(=O)[C@@H](NC(=O)c2ccc(-c3ccco3)cc2)c2ccc(OCc3ccccc3)cc2)c1 | 2.1 µM | 0.45 ×10⁻⁶ cm/s | < 20% | inactive | 15% | 59% | inactive | 169 µM | 76% | 5.77 | > 50 µM |  |  |  | Activity [3]: Active; Activity [9]: inactive
2 | N#Cc1ccc(Oc2ccc(C(=O)N[C@H](C(=O)Nc3cccc(C(N)=O)c3)c3ccc(OCc4ccccc4)cc3)cc2)cc1 | 4.5 µM | 1 ×10⁻⁶ cm/s | < 20% | inactive | 9.9% | 88% | inactive | 177 µM | 79% | 6.00 | > 100 µM | Active | 6.18 | 8 µM | inhibition [12]: Active
3 | NC(=O)c1cccc(NC(=O)[C@@H](NC(=O)c2ccc(Oc3ccccc3)cc2)c2ccc(OCc3ccccc3)cc2)c1 | 9.5 µM | 2.2 ×10⁻⁶ cm/s | < 20% | inactive | 15% | 100% | inactive | 164 µM | 83% | 6.14 | > 100 µM | Active | 6.18 | 7 µM | inhibition [15]: Active; pKi (Genome polyprotein [16]): 5.28; remaining at 2 h, 0.1 mg/ml [17]: 70%; selectivity ratio [18]: > 140; metabolised at 2 h, 0.1 mg/ml [19]: 25%; pKi (Genome polyprotein [20]): 5.21
4 | NC(=O)c1cccc(NC(=O)[C@@H](NC(=O)c2ccc(C(=O)c3ccccc3)cc2)c2ccc(OCc3ccccc3)cc2)c1 | 8.6 µM | 1.8 ×10⁻⁶ cm/s | < 20% | inactive | 8.1% | 100% | inactive | 178 µM | 76% | 6.41 | > 100 µM | Active | 5.96 | 4.6 µM | remaining at 2 h, 0.1 mg/ml [17]: 70%; metabolised at 2 h, 0.1 mg/ml [19]: 25%; pKi (Genome polyprotein [20]): 5.46
5 | N=C(N)NCCC[C@H](NC(=O)c1ccccc1)C(=O)NC(CCCCN)C(=O)NC(C(N)=O)c1ccc(OCc2ccccc2)cc1 (some centres not stated) |  |  | < 20% |  |  | 50% |  |  |  |  |  | Active |  |  | inhibition [12]: Active; Stabilty ([19]; isolated protein, 2 h): Unstable
6 | NC(=O)c1cccc(NC(=O)[C@@H](NC(=O)c2ccc(Oc3ccc4c(c3)OCO4)cc2)c2ccc(OCc3ccccc3)cc2)c1 | 3.7 µM | 0.8 ×10⁻⁶ cm/s | < 20% | inactive | 8.7% | 98% | inactive | 180 µM | 78% | 5.82 | > 100 µM | Active | 5.66 | 6.8 µM | 
7 | NC(=O)c1ccc(CNC(=O)[C@@H](NC(=O)c2ccc(-c3cccs3)s2)c2ccc(OCc3ccccc3)cc2)cc1 |  |  |  | inactive |  |  | inactive |  | 63% | 5.21 | > 100 µM |  |  |  | Activity [3]: Active; Activity [9]: inactive
8 | NC(=O)c1cccc(NC(=O)[C@@H](NC(=O)c2ccc(Oc3ccc(Cl)cc3)cc2)c2ccc(OCc3ccccc3)cc2)c1 |  |  |  | inactive |  |  | inactive |  | 86% | 6.24 | 96 µM |  |  |  | selectivity ratio [18]: > 140
